Published values gathered from unrelated publications.
Each line is one published result; the experiments were not run side by side.
Target: Serine/threonine-protein kinase 25 (STK25, Homo sapiens, UniProt O00506)

| SMILES | assay | setting | endpoint | result |
| --- | --- | --- | --- | --- |
| Cn1cc(-c2cc(F)cc(N3CCn4c(cc5c4CCCC5)C3=O)c2CO)cc(Nc2ccc(N3CCN(C4COC4)CC3)cn2)c1=O | enzyme activity, inhibitor | 0.1 µM | inhibition | 8% |
| COCc1c(-c2cc3cc(C)cc(OC)c3s2)c2c(N)ncnn2c1CN1CCNC(=O)C1 | cell-free assay, competition with immobilised ligand | 1 µM | inhibition | 87% |
| Cn1cncc1[C@](O)(COc1ccc(C#N)cc1-c1ccc(OC(F)(F)F)cc1)c1ccc(C#N)cc1 | cell-free assay, competition with immobilised ligand | 1 µM | remaining binding | 91% |
| CC(C)(C)c1cc(C=C(C#N)C#N)cc(Br)c1O | enzyme activity, inhibitor | 0.5 µM | remaining activity | 102% |
| COc1ncccc1-c1cnn2ccc(N3CCN(C(=O)OC(C)C)CC3)nc12 | binding, competition with immobilised ligand | 1 µM | remaining binding | 65% |
| Cc1nn(C)cc1-c1nc2c(N3CCN(Cc4ccc(Cl)cc4)CC3)c(Cl)cnc2[nH]1 | binding, competition with immobilised ligand | 1 µM | remaining binding | 70% |
| Nc1ncc(-c2nc(N3CCOCC3)nc(N3CCOCC3)n2)c(C(F)F)n1 | binding, competition with immobilised ligand | 10 µM | remaining binding | 93% |
| Cn1cc(-c2cccc(N3CCc4c(sc5c4CC(C)(C)C5)C3=O)c2CO)cc(Nc2ccncn2)c1=O | enzyme activity, inhibitor | 1 µM | inhibition | -13% |
| N#CC1(c2ccccn2)CCN(Cc2cc(C(=O)O)c(=O)n3ccccc23)CC1 | cell-free assay, competition with immobilised ligand | 1 µM | remaining binding | 100% |
| O=c1[nH]c2ccccc2n1C1CCN(Cc2ccc(-c3[nH]c4cc5ncnc5cc4nc3-c3ccccc3)cc2)CC1 | cell-free assay | 0.5 µM | remaining signal | 89.8% |
